Measured values: ChEMBL document CHEMBL5338825, “Structure-Based Discovery of Inhibitors of the SARS-CoV-2 Nsp14 N7-Methyltransferase” (J Med Chem, 2023)
Calls of active or inactive are those of the source. No cut-off for these calls is given here.

What was measured:
[1] = biological target: Replicase polyprotein 1ab (Severe acute respiratory syndrome coronavirus 2, UniProt P0DTD1); assay: (§1) Inhibition of N-terminal 6His/SUMO-tagged SARS-CoV-2 NSP14 expressed in Escherichia coli Rosetta 2 (DE3) PlysS cells using 5'GpppACCCCCCCCC-Biotin 3' and 3H-SAM as substrates incubated for 30 mins by TopCount scintillation proximity assay
Homo sapiens [2] = species: Homo sapiens; assay: Inhibition of MDH (unknown origin) using oxaloacetic acid as substrate preincubated with compound for 5 mins followed by substrate addition and measured after 1.5 min in the presence of NADH by absorbance based plate reader analysis; conditions: time 6.5 min
Outline: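 MDH assay at room temperature in 50 mM KPi, pH 7.0, with 1% v/v DMSO final. Compound preincubated 5 min with 2 nM enzyme. Reaction started with 200 μM NADH plus 200 μM oxaloacetic acid, and absorbance followed at 340 nm for 1 min 30 s. Initial rate divided by the DMSO control rate. Single top concentration in triplicate; eight-point half-log curves in triplicate where inhibition exceeded 40%.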

[3] = biological target: Replicase polyprotein 1ab (Severe acute respiratory syndrome coronavirus 2) (UniProt P0DTD1); assay: Inhibition of N-terminal 6His/SUMO-tagged SARS-CoV-2 NSP14 expressed in Escherichia coli Rosetta 2 (DE3) PlysS cells using 5'GpppACCCCCCCCC-Biotin 3' and 3H-SAM as substrates at 300 uM incubated for 30 mins by TopCount scintillation proximity assay relative to control
[4] = biological target: Replicase polyprotein 1ab (Severe acute respiratory syndrome coronavirus 2) (UniProt P0DTD1); assay: Inhibition of N-terminal 6His/SUMO-tagged SARS-CoV-2 NSP14 expressed in Escherichia coli Rosetta 2 (DE3) PlysS cells using 5'GpppACCCCCCCCC-Biotin 3' and 3H-SAM as substrates at 100 uM incubated for 30 mins by TopCount scintillation proximity assay relative to control
[5] = biological target: Replicase polyprotein 1ab (Severe acute respiratory syndrome coronavirus 2) (UniProt P0DTD1); assay: Irreversible covalent inhibition of N-terminal 6His/SUMO-tagged SARS-CoV-2 NSP14 expressed in Escherichia coli Rosetta 2 (DE3) PlysS cells using 5'GpppACCCCCCCCC-Biotin 3' and 3H-SAM as substrates assessed as adduct formation incubated for 2 hrs by mass spectrometric analysis
Outline: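 Nsp14 incubated with 20-fold molar excess of compound for 2 h at 20 °C, then taken into 0.1% formic acid. Separated by HPLC on a 5–95% acetonitrile/water gradient and analysed by ESI time-of-flight MS for protein mass shift.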

[6] = Aggregation property of the compound in KPi buffer at pH 7.0 assessed as formation of colloid-like particles by dynamic light scattering analysis; format: physicochemical
Outline: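 Compounds diluted as 8-point half-log series in filtered 50 mM KPi, pH 7.0, with 1% v/v DMSO final. Particles detected by dynamic light scattering, triplicate at each concentration. CAC taken as the intersection of separate nonlinear fits to aggregating (>10^6 scattering intensity) and non-aggregating data.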

Bacteria [7] = assay: Inhibition of beta-lactamase AmpC (unknown origin) pre-incubated with compound for 5 mins followed by substrate addition and measured after 1.5 mins in the presence of 0.01% Triton-X 100 by absorbance based plate reader analysis; conditions: time 6.5 min
Outline: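 AmpC detergent-reversal assay: 50 mM KPi, pH 7.0, with 1% v/v DMSO and 0.01% v/v Triton X-100. Enzyme at 2 nM preincubated 5 min with compound, then 50 μM CENTA (405 nm) or nitrocefin (490 nm) added. Absorbance followed for 1 min 30 s and rate normalised to DMSO. Eight-point half-log curves in triplicate.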

Homo sapiens [8] = species: Homo sapiens; assay: Inhibition of MDH (unknown origin) using oxaloacetic acid as substrate preincubated with compound for 5 mins followed by substrate addition and measured after 1.5 min in the presence of NADH and 0.01% Triton-X 100 by absorbance based plate reader analysis; conditions: time 6.5 min
Outline: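 Detergent-reversal MDH assay: 50 mM KPi, pH 7.0, with 1% v/v DMSO and 0.01% v/v Triton X-100. Enzyme at 2 nM preincubated 5 min with compound, then started with 200 μM NADH plus 200 μM oxaloacetate. A340 read for 1 min 30 s, rate normalised to DMSO control. Eight-point half-log curves in triplicate.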

Bacteria [9] = assay: Inhibition of beta-lactamase AmpC (unknown origin) pre-incubated with compound for 5 mins followed by substrate addition and measured after 1.5 mins by absorbance based plate reader analysis; conditions: time 6.5 min
Outline: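 AmpC at 2 nM preincubated 5 min with compound at room temperature in 50 mM KPi, pH 7.0, with 1% v/v DMSO. Started with 50 μM CENTA (read at 405 nm) or 50 μM nitrocefin (read at 490 nm), monitored 1 min 30 s. Initial rate taken as % of DMSO control. Top concentration in triplicate; eight-point half-log curves in triplicate where inhibition exceeded 40%.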

[10] = biological target: Replicase polyprotein 1ab (Severe acute respiratory syndrome coronavirus 2) (UniProt P0DTD1); assay: Irreversible covalent inhibition of N-terminal 6His/SUMO-tagged SARS-CoV-2 NSP14 expressed in Escherichia coli Rosetta 2 (DE3) PlysS cells using 5'GpppACCCCCCCCC-Biotin 3' and 3H-SAM as substrates assessed as adduct formation at 500 uM measured upto 18 hrs by mass spectrometric analysis
Outline: (§2)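 1 μM enzyme held alone or with 50 or 500 μM compound at room temperature. Sampled at 0, 2, 4, 8 and 18 h by QTof MS in 0.05% formic acid; intact mass deconvoluted from 700–1400 m/z.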

[11] = biological target: Replicase polyprotein 1ab (Severe acute respiratory syndrome coronavirus 2) (UniProt P0DTD1); assay: Reversible inhibition of N-terminal 6His/SUMO-tagged SARS-CoV-2 NSP14 expressed in Escherichia coli Rosetta 2 (DE3) PlysS cells using 5'GpppACCCCCCCCC-Biotin 3' and 3H-SAM as substrates at increasing concentration incubated for 30 mins by TopCount scintillation proximity assay
[12] = biological target: Replicase polyprotein 1ab (Severe acute respiratory syndrome coronavirus 2) (UniProt P0DTD1); assay: Competitive inhibition of N-terminal 6His/SUMO-tagged SARS-CoV-2 NSP14 expressed in Escherichia coli Rosetta 2 (DE3) PlysS cells using 5'GpppACCCCCCCCC-Biotin 3' and 3H-SAM as substrates at increasing concentration incubated for 30 mins by TopCount scintillation proximity assay
Outline: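 Competition pattern read from IC50 shifts. […] Separately, SAM fixed at 1.25 μM (5× Km) with RNA varied up to 0.5 μM (10× Km). A linear rise of IC50 with substrate concentration was taken as competitive inhibition.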

[13] = biological target: Replicase polyprotein 1ab (Severe acute respiratory syndrome coronavirus 2) (UniProt P0DTD1); assay: as §1
[14] = biological target: Replicase polyprotein 1ab (Severe acute respiratory syndrome coronavirus 2) (UniProt P0DTD1); assay: Non-covalent inhibition of N-terminal 6His/SUMO-tagged SARS-CoV-2 NSP14 expressed in Escherichia coli Rosetta 2 (DE3) PlysS cells using 5'GpppACCCCCCCCC-Biotin 3' and 3H-SAM as substrates incubated for 30 mins by TopCount scintillation proximity assay
Outline: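 Radiometric N7-MTase assay tracking [3H]-methyl transfer from SAM onto the cap of […] RNA, run with 0.01% v/v Triton X-100. Concentration–response in triplicate to give IC50.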

[15] = biological target: Replicase polyprotein 1ab (Severe acute respiratory syndrome coronavirus 2) (UniProt P0DTD1); assay: Inhibition of N-terminal 6His/SUMO-tagged SARS-CoV-2 NSP14 expressed in Escherichia coli Rosetta 2 (DE3) PlysS cells using 5'GpppACCCCCCCCC-Biotin 3' and 3H-SAM as substrates at 30 to 50 uM incubated for 30 mins by TopCount scintillation proximity assay relative to control; conditions: dose 30-50 µM
[16] = biological target: Replicase polyprotein 1ab (Severe acute respiratory syndrome coronavirus 2) (UniProt P0DTD1); assay: Irreversible covalent inhibition of N-terminal 6His/SUMO-tagged SARS-CoV-2 NSP14 expressed in Escherichia coli Rosetta 2 (DE3) PlysS cells using 5'GpppACCCCCCCCC-Biotin 3' and 3H-SAM as substrates assessed as adduct formation at 50 uM measured upto 18 hrs by mass spectrometric analysis; outline: as §2

Structure (SMILES) | IC50 [1] [µM] | inhibition (Homo sapiens [2]) | inhibition [3] [%] | Activity [6] | also measured
COc1cc(F)cc(NC(=O)c2cccc(-c3cnc4[nH]c(=O)n(C)c4c3)c2)c1 | 14 | – | – | – | –
C=C(Cl)COC(=O)c1cnc2[nH]ccc2c1 | 31 | Active | > 50 | – | –
C=CC(=O)N(C)c1ccc(C(=O)Nc2ccc(-c3cn4ccsc4n3)cc2)cc1 | 39 | – | – | – | inhibition [4]: > 50%; inhibition [5]: inactive
Cc1nc2ncc(-c3c[nH]nn3)cc2[nH]1 | 127 | – | > 50 | Active | –
CN(Cc1ccncc1)c1cc(Br)ncn1 | 170 | – | > 50 | Active | –
N#Cc1c(C(=O)NCc2ccc(O)c([N+](=O)[O-])c2)[nH]c2ccccc12 | 27 | Active | – | Active | inhibition (Bacteria [7]): inactive; inhibition (Homo sapiens [8]): inactive; inhibition (Bacteria [9]): Active
C=CC(=O)NCCC(=O)N1CCC(C2C(=O)Nc3cc(Cl)ccc32)CC1 (stereo not given) | 32 | – | – | – | inhibition [10]: Active; inhibition [4]: > 50%
C#Cc1cccc(NC(=O)c2cccc(-c3cnc4[nH]c(=O)n(C)c4c3)c2)c1 | – | inactive | – | – | CAC [6]: 10 µM; inhibition (Bacteria [9]): inactive
Oc1ccccc1-c1ncnc2[nH]ccc12 | 12 | Active | > 50 | – | inhibition [11]: Active; inhibition (Homo sapiens [8]): inactive; inhibition [12]: Active; inhibition (Bacteria [9]): Active
Cc1cc(C(=O)Nc2cccc(N3CCNC3=O)c2C)sc1C=O | 3.5 | – | – | – | inhibition [4]: > 50%
Cn1c(=O)[nH]c2ncc(-c3cccc(C(=O)Nc4ccc(Cl)c(CO)c4)c3)cc21 | 15 | – | – | – | –
CCc1c(C(=O)/C=C/c2ccc(O)c([N+](=O)[O-])c2)oc2ccccc12 | 25 | – | – | – | –
Nc1cn2cc(-c3cscc3Cl)ncc2n1 | 78 | – | > 50 | – | –
Cc1c(C(=O)/C=C/c2cc(Br)c(O)cc2F)c(C#N)c2n1CCC2 | – | Active | – | Active | inhibition (Bacteria [7]): inactive; inhibition (Homo sapiens [8]): inactive; inhibition (Bacteria [9]): Active
O=C(OCc1cn2cc(Br)ccc2n1)c1cc(-c2ccco2)[nH]n1 | 6 | – | – | – | –
CCC(=O)NCCC(=O)N1CCC(C2C(=O)Nc3cc(Cl)ccc32)CC1 (stereo not given) | – | – | – | – | inhibition [13]: inactive
CC(C)SCn1cnc2cnn(C)c2c1=O | 59 | Active | > 50 | Active | inhibition (Homo sapiens [8]): inactive
CN(C)c1cncc(NC(=O)c2ccc(C=O)cc2O)c1 | 12 | inactive | – | – | inhibition [4]: > 50%; inhibition (Bacteria [9]): inactive
Cn1c(C(=O)NCc2ccc(O)c([N+](=O)[O-])c2)c(Br)c2ccccc21 | 19 | Active | – | Active | inhibition (Bacteria [7]): inactive; inhibition (Homo sapiens [8]): inactive; inhibition (Bacteria [9]): Active
O=Cc1nc2ccccn2c1C=C1COC1 | 11 | – | – | – | inhibition [4]: > 50%
Cn1c(=O)[nH]c2ncc(-c3cccc(C(=O)Nc4cccc(C#N)c4)c3)cc21 | 20 | inactive | – | – | inhibition [14]: Active; CAC [6]: 10 µM; inhibition [15]: > 50%; inhibition (Bacteria [9]): inactive
O=C(NC1CSC1)c1ncnn2cccc12 | 62 | – | > 50 | Active | –
C=CC(=O)NCC(=O)C(=O)N1CCC(C2C(=O)Nc3cc(Cl)ccc32)CC1 (stereo not given) | 7 | – | – | – | inhibition [16]: Active
N#Cc1cncc(NCc2cc(Br)c[nH]2)n1 | 60 | – | > 50 | – | –
O=Cc1cc(F)c(C(=O)Nc2cc(Cl)c3c(c2)OCCO3)cc1F | 25 | – | – | – | inhibition [4]: > 50%
Cn1ncc(N)c1-c1cc2ccccc2[nH]1 | 341 | – | > 50 | Active | –
